Tested on: HEK-293T
Test: Multiplex assay against HEK293T;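 on Population Tubulin-Different-Phenotype (%): share of the cells with healthy nuclei that show this phenotype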
Format: toxicity, cell-based
Settings: human
Outline: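 With compound added, live cells were imaged on a CQ1 microscope at 37°C and 5% CO2; staining with Hoechst33342, BioTracker Green Microtubule Cytoskeleton Dye, MitoTracker Red and Annexin V Alexa Fluor 680 had been done at seeding. The CellPathfinder machine-learning gating scheme split cells into Hoechst high-intensity objects or normal cells, normal cells into healthy, pyknosed or fragmented nuclei, and pyknosed cells into mitotic or apoptotic. The tubulin, mitochondrial-mass and membrane-permeability phenotypes are per cents of healthy-nucleus cells.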

[1] = 12 h, 1 µM, compound concentration 1 uM, replicate 1
[2] = 12 h, 1 µM, compound concentration 1 uM, replicate 2
[3] = 12 h, 10 µM, compound concentration 10 uM, replicate 1
[4] = 12 h, 10 µM, compound concentration 10 uM, replicate 2
[5] = 24 h, 1 µM, compound concentration 1 uM, replicate 1
[6] = 24 h, 1 µM, compound concentration 1 uM, replicate 2
[7] = 24 h, 10 µM, compound concentration 10 uM, replicate 1
[8] = 24 h, 10 µM, compound concentration 10 uM, replicate 2

## Cn1nc(C(F)(F)F)cc1-c1cnc(N2CCc3cc(S(=O)(=O)Nc4c(F)cc(Cl)cc4F)cc(N4CCCC4=O)c32)nc1 [TP-020]
[1]
  Population Apoptotic (%): 25%
  Population Fragmented Nuclei (%): 10%
  Population Healthy Nuclei (%): 71%
  Population Hoechst High Intensity Objects (%): 10%
  Population Membrane Permeable-Phenotype (%): 6%
  Population Mitochondria Different-Phenotype (%): 9%
  Population Mitotic Cells (%): 74%
  Population Normal (%): 89%
  Population Pyknosed Nuclei (%): 18%
  Population Tubulin-Different-Phenotype (%): 16%
  Total Cell Count: 692
[2]
  Population Apoptotic (%): 16%
  Population Fragmented Nuclei (%): 5%
  Population Healthy Nuclei (%): 89%
  Population Hoechst High Intensity Objects (%): 1%
  Population Membrane Permeable-Phenotype (%): 9%
  Population Mitochondria Different-Phenotype (%): 13%
  Population Mitotic Cells (%): 83%
  Population Normal (%): 98%
  Population Pyknosed Nuclei (%): 5%
  Population Tubulin-Different-Phenotype (%): 37%
  Total Cell Count: 1398
[3]
  Population Apoptotic (%): 17%
  Population Fragmented Nuclei (%): 14%
  Population Healthy Nuclei (%): 63%
  Population Hoechst High Intensity Objects (%): 11%
  Population Membrane Permeable-Phenotype (%): 2%
  Population Mitochondria Different-Phenotype (%): 2%
  Population Mitotic Cells (%): 82%
  Population Normal (%): 88%
  Population Pyknosed Nuclei (%): 21%
  Population Tubulin-Different-Phenotype (%): 3%
  Total Cell Count: 565
[4]
  Population Apoptotic (%): 4%
  Population Fragmented Nuclei (%): 9%
  Population Healthy Nuclei (%): 86%
  Population Hoechst High Intensity Objects (%): 1%
  Population Mitochondria Different-Phenotype (%): 5%
  Population Mitotic Cells (%): 95%
  Population Normal (%): 98%
  Population Pyknosed Nuclei (%): 4%
  Population Tubulin-Different-Phenotype (%): 5%
  Total Cell Count: 1658
[5]
  Population Apoptotic (%): 21%
  Population Fragmented Nuclei (%): 10%
  Population Hoechst High Intensity Objects (%): 7%
  Population Membrane Permeable-Phenotype (%): 12%
  Population Mitochondria Different-Phenotype (%): 8%
  Population Mitotic Cells (%): 78%
  Population Normal (%): 92%
  Population Pyknosed Nuclei (%): 8%
  Population Tubulin-Different-Phenotype (%): 31%
  Total Cell Count: 805
[6]
  Population Apoptotic (%): 6%
  Population Fragmented Nuclei (%): 12%
  Population Healthy Nuclei (%): 81%
  Population Hoechst High Intensity Objects (%): 1%
  Population Membrane Permeable-Phenotype (%): 13%
  Population Mitochondria Different-Phenotype (%): 6%
  Population Mitotic Cells (%): 93%
  Population Normal (%): 98%
  Population Pyknosed Nuclei (%): 5%
  Population Tubulin-Different-Phenotype (%): 47%
  Total Cell Count: 1839
[7]
  Population Apoptotic (%): 26%
  Population Fragmented Nuclei (%): 11%
  Population Healthy Nuclei (%): 77%
  Population Hoechst High Intensity Objects (%): 5%
  Population Membrane Permeable-Phenotype (%): 8%
  Population Mitochondria Different-Phenotype (%): 1%
  Population Mitotic Cells (%): 73%
  Population Normal (%): 94%
  Population Pyknosed Nuclei (%): 10%
  Population Tubulin-Different-Phenotype (%): 7%
  Total Cell Count: 670
[8]
  Population Apoptotic (%): 3%
  Population Fragmented Nuclei (%): 26%
  Population Healthy Nuclei (%): 71%
  Population Hoechst High Intensity Objects (%): 3%
  Population Membrane Permeable-Phenotype (%): 5%
  Population Mitochondria Different-Phenotype (%): 0%
  Population Mitotic Cells (%): 96%
  Population Normal (%): 96%
  Population Pyknosed Nuclei (%): 2%
  Population Tubulin-Different-Phenotype (%): 5%
  Total Cell Count: 2801
